Data from ChEMBL document CHEMBL1138066, “Semisynthetic maytansine analogues for the targeted treatment of cancer” (J Med Chem, 2006).
pIC50: −log10 of the molar value.

Experiments:
KB = test: Cytotoxicity against human KB cell line by clonogenic plating efficiency assay after 72 hrs; type: functional, cell-based
In short: (§1)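 Clonogenic assay: 1000 cells per well in 6-well dishes, exposed to free maytansinoids (0 to 3 nM) for 72 h, then medium replaced with fresh medium. Colonies grown 7-10 days after plating, fixed and stained with 0.2% crystal violet in 10% formalin/PBS, counted. Surviving fraction = colonies in drug-treated wells / colonies in control wells; IC50 in nM.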

SK-BR-3 = test: Cytotoxicity against human SK-Br-3 cell line by clonogenic plating efficiency assay after 72 hrs; type: functional, cell-based; settings: SK-BR-3, 72 h; in short: as §1
A-431 = test: Cytotoxicity against human A431 cell line by clonogenic plating efficiency assay after 72 hrs; type: functional, cell-based; settings: A-431, 72 h
MCF7 = test: Cytotoxicity against human MCF7 cell line by clonogenic plating efficiency assay after 72 hrs; type: functional, cell-based; settings: MCF7, 72 h
A-375 = test: Cytotoxicity against human A375 cell line by clonogenic plating efficiency assay after 72 hrs; type: functional, cell-based; settings: A-375, 72 h
In short: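 Clonogenic survival: 1000 cells per well were plated and exposed to free or antibody-conjugated maytansinoid (0 to 3 nM) for 72 h. Medium was then replaced with fresh medium, and colonies grew for a total of 7-10 days after plating. Colonies were fixed and stained with 0.2% crystal violet in 10% formalin/PBS, then counted. Surviving fraction = colonies in drug-exposed wells / colonies in control wells.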

OVCAR-3 = test: Cytotoxicity against human Ovcar3 cell line by clonogenic plating efficiency assay after 24 hrs; settings: OVCAR-3, 24 h
A549 = test: Cytotoxicity against human A549 cell line by clonogenic plating efficiency assay after 72 hrs; type: functional, cell-based; settings: A549, 72 h
SW-620 = test: Cytotoxicity against human SW620 cell line by clonogenic plating efficiency assay after 24 hrs; settings: SW-620, 24 h
HCT-15 = test: Cytotoxicity against human HCT15 cell line by clonogenic plating efficiency assay after 72 hrs; type: cell-based; settings: HCT-15, 72 h

Row | SMILES | pIC50 (KB) | pIC50 (SK-BR-3) | also measured
1 | COc1cc2cc(c1Cl)N(C)C(=O)CC(OC(=O)[C@H](C)N(C)C(=O)CC[C@@H](C)SSC)C1(C)OC1C(C)C1CC(O)(NC(=O)O1)C(OC)/C=C/C=C(\C)C2 (stereo partly specified) | 10.38 | 10.57 | –
2 | COc1cc2cc(c1Cl)N(C)C(=O)CC(OC(=O)[C@H](C)N(C)C(=O)CC[C@H](C)SSC)C1(C)OC1C(C)C1CC(O)(NC(=O)O1)C(OC)/C=C/C=C(\C)C2 (stereo partly specified) | 10.40 | 10.49 | –
3 | COc1cc2cc(c1Cl)N(C)C(=O)CC(OC(=O)[C@@H](C)N(C)C(=O)CCC(C)(C)SSC)C1(C)OC1C(C)C1CC(O)(NC(=O)O1)C(OC)/C=C/C=C(\C)C2 (stereo partly specified) | < 9.52 | < 9.52 | –
4 | COc1cc2cc(c1Cl)N(C)C(=O)CC(OC(=O)[C@H](C)N(C)C(=O)CCSSc1ccccc1)C1(C)OC1C(C)C1CC(O)(NC(=O)O1)C(OC)/C=C/C=C(\C)C2 (stereo partly specified) | 10.00 | – | –
5 | COc1cc2cc(c1Cl)N(C)C(=O)CC(OC(=O)[C@H](C)N(C)C(=O)CCC(C)(C)SSCCCC(=O)O)C1(C)OC1C(C)C1CC(O)(NC(=O)O1)C(OC)/C=C/C=C(\C)C2 (stereo partly specified) | 7.64 | 8.15 | –
6 | COc1cc2cc(c1Cl)N(C)C(=O)CC(OC(=O)[C@@H](C)N(C)C(=O)CC[C@H](C)SSC)C1(C)OC1C(C)C1CC(O)(NC(=O)O1)C(OC)/C=C/C=C(\C)C2 (stereo partly specified) | < 8.52 | < 8.52 | –
7 | COc1cc2cc(c1Cl)N(C)C(=O)CC(OC(=O)[C@@H](C)N(C)C(=O)CCCSSC)C1(C)OC1C(C)C1CC(O)(NC(=O)O1)C(OC)/C=C/C=C(\C)C2 (stereo partly specified) | 8.70 | – | –
8 | COc1cc2cc(c1Cl)N(C)C(=O)CC(OC(=O)[C@@H](C)N(C)C(=O)CCS)C1(C)OC1C(C)C1CC(O)(NC(=O)O1)C(OC)/C=C/C=C(\C)C2 (stereo partly specified) | < 8.52 | < 8.52 | –
9 | COc1cc2cc(c1Cl)N(C)C(=O)CC(OC(=O)[C@@H](C)N(C)C(=O)CCC(C)(C)S)C1(C)OC1C(C)C1CC(O)(NC(=O)O1)C(OC)/C=C/C=C(\C)C2 (stereo partly specified) | < 9.00 | 8.48 | –
10 | COc1cc2cc(c1Cl)N(C)C(=O)CC(OC(=O)[C@@H](C)N(C)C(=O)CCSSC)C1(C)OC1C(C)C1CC(O)(NC(=O)O1)C(OC)/C=C/C=C(\C)C2 (stereo partly specified) | 8.52 | 8.22 | –
11 | COc1cc2cc(c1Cl)N(C)C(=O)CC(OC(=O)[C@H](C)N(C)C(=O)CCSSC)C1(C)OC1C(C)C1CC(O)(NC(=O)O1)C(OC)/C=C/C=C(\C)C2 (stereo partly specified) | 10.54 | 10.85 | pIC50 (A-431): > 10.52; pIC50 (MCF7): > 10.52; pIC50 (A-375): 10.52; pIC50 (OVCAR-3): 10.30; pIC50 (A549): 9.92; pIC50 (SW-620): 10.40; pIC50 (HCT-15): 9.89
12 | COc1cc2cc(c1Cl)N(C)C(=O)CC(OC(=O)[C@H](C)N(C)C(=O)CCCSSC)C1(C)OC1C(C)C1CC(O)(NC(=O)O1)C(OC)/C=C/C=C(\C)C2 (stereo partly specified) | 11.07 | 10.42 | –
13 | COc1cc2cc(c1Cl)N(C)C(=O)CC(OC(=O)[C@H](C)N(C)C(=O)CCSSC(C)CCC(=O)O)C1(C)OC1C(C)C1CC(O)(NC(=O)O1)C(OC)/C=C/C=C(\C)C2 (stereo partly specified) | 8.74 | 8.47 | –
14 | COc1cc2cc(c1Cl)N(C)C(=O)CC(OC(=O)[C@H](C)N(C)C(=O)CCC(C)S)C1(C)OC1C(C)C1CC(O)(NC(=O)O1)C(OC)/C=C/C=C(\C)C2 (stereo partly specified) | 10.11 | 10.51 | –
15 | COc1cc2cc(c1Cl)N(C)C(=O)CC(OC(=O)[C@H](C)N(C)C(=O)CCC(C)(C)SSC)C1(C)OC1C(C)C1CC(O)(NC(=O)O1)C(OC)/C=C/C=C(\C)C2 (stereo partly specified) | 11.96 | 11.49 | –
16 | COc1cc2cc(c1Cl)N(C)C(=O)CC(OC(=O)[C@H](C)N(C)C(=O)CCS)C1(C)OC1C(C)C1CC(O)(NC(=O)O1)C(OC)/C=C/C=C(\C)C2 (stereo partly specified) | 8.96 | 8.96 | –
17 | COc1cc2cc(c1Cl)N(C)C(=O)CC(OC(=O)[C@H](C)N(C)C(=O)CCC(C)(C)S)C1(C)OC1C(C)C1CC(O)(NC(=O)O1)C(OC)/C=C/C=C(\C)C2 (stereo partly specified) | 9.54 | 9.92 | –
18 | COc1cc2cc(c1Cl)N(C)C(=O)CC(OC(=O)[C@H](C)N(C)C(=O)CCSSCCC(=O)N(C)[C@@H](C)C(=O)OC1CC(=O)N(C)c3cc(cc(OC)c3Cl)C/C(C)=C/C=C/C(OC)C3(O)CC(OC(=O)N3)C(C)C3OC13C)C1(C)OC1C(C)C1CC(O)(NC(=O)O1)C(OC)/C=C/C=C(\C)C2 (stereo partly specified) | 9.85 | 10.00 | –
19 | COc1cc2cc(c1Cl)N(C)C(=O)CC(OC(=O)[C@@H](C)N(C)C(=O)CC[C@@H](C)SSC)C1(C)OC1C(C)C1CC(O)(NC(=O)O1)C(OC)/C=C/C=C(\C)C2 (stereo partly specified) | 8.62 | 8.66 | –
20 | COc1cc2cc(c1Cl)N(C)C(=O)CC(OC(=O)[C@H](C)N(C)C(=O)CCC(C)(C)SSC(C)(C)CCC(=O)N(C)[C@@H](C)C(=O)OC1CC(=O)N(C)c3cc(cc(OC)c3Cl)C/C(C)=C/C=C/C(OC)C3(O)CC(OC(=O)N3)C(C)C3OC13C)C1(C)OC1C(C)C1CC(O)(NC(=O)O1)C(OC)/C=C/C=C(\C)C2 (stereo partly specified) | 11.80 | 11.92 | –
21 | COc1cc2cc(c1Cl)N(C)C(=O)CC(OC(=O)[C@@H](C)N(C)C(=O)CCC(C)SSC)C1(C)OC1C(C)C1CC(O)(NC(=O)O1)C(OC)/C=C/C=C(\C)C2 (mixture of isomers) | 8.92 | 9.66 | –
22 | COc1cc2cc(c1Cl)N(C)C(=O)CC(OC(=O)[C@H](C)N(C)C(=O)CCC(C)SSC)C1(C)OC1C(C)C1CC(O)(NC(=O)O1)C(OC)/C=C/C=C(\C)C2 (mixture of isomers) | 10.96 | 11.38 | –
23 | COc1cc2cc(c1Cl)N(C)C(=O)C[C@H](OC(=O)[C@H](C)N(C)C(C)=O)[C@]1(C)O[C@H]1[C@H](C)[C@@H]1C[C@@](O)(NC(=O)O1)[C@H](OC)/C=C/C=C(\C)C2 [MAYTANSINE] | 10.47 | 10.52 | pIC50 (A-431): 10.40; pIC50 (MCF7): 10.36; pIC50 (A-375): 10.43; pIC50 (OVCAR-3): 10.00; pIC50 (A549): 9.80; pIC50 (SW-620): < 10.00; pIC50 (HCT-15): 9.12
24 | COc1cc2cc(c1Cl)N(C)C(=O)CC(O)C1(C)OC1C(C)C1CC(O)(NC(=O)O1)C(OC)/C=C/C=C(\C)C2 (stereo unspecified) [MAYTANSINOL] | < 8.52 | 8.92 | –
25 | COc1cc2cc(c1Cl)N(C)C(=O)CC(OC(=O)[C@H](C)N(C)C(=O)CSSC)C1(C)OC1C(C)C1CC(O)(NC(=O)O1)C(OC)/C=C/C=C(\C)C2 (stereo partly specified) [METHYLDITHIOACETYL MAYTANSINOID] | 9.72 | – | –
